In ChEMBL document CHEMBL1140074, “Aminoacyl-anthraquinone conjugates as telomerase inhibitors: synthesis, biophysical and biological evaluation” (J Med Chem, 2008):
pEC50: −log10 of the molar value.

What was measured:
Homo sapiens [1] = species: Homo sapiens; assay: Binding affinity to human telomeric DNA sequence assessed as stabilization of G-quadruplex at 10 uM by thermal denaturation
Summary of the method: (§1)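 Fluorescence melting in a LightCycler of 0.25 µM telomeric oligonucleotide HTS (5'-FAM, 3'-methyl red) in LiP buffer (10 mM LiOH, 50 mM KCl, pH 7.4 with H3PO4). Samples were denatured at 95 °C for 5 min, then cooled and reheated at 0.5 °C/min in 1 °C steps with 2 min equilibration per step. Excitation 488 nm, emission 520 nm. ΔTm was taken relative to ligand-free DNA.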

Homo sapiens [2] = species: Homo sapiens; assay: Binding affinity to human telomeric DNA sequence assessed as stabilization of G-quadruplex at 1 uM by thermal denaturation; summary of the method: as §1
[3] = target: DNA polymerase I, thermostable (Thermus aquaticus, UniProt P19821); assay: Inhibition of Taq polymerase
Summary of the method: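 PCR with 2.5 ng pBR322 template and primers Tup/Tdown (0.5 µM) amplifying plasmid bases 906-1064. Compounds tested from 20 nM to 40 µM. Run 25 cycles of 94 °C, 65 °C and 72 °C (30 s each). Products resolved on 2% agarose in TBE and stained with ethidium bromide.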

[4] = target: Telomerase reverse transcriptase (Homo sapiens, UniProt O14746); assay: Inhibition of telomerase in human JR8 cells by TRAP assay; format: cell-based
Summary of the method: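 Telomerase source was a CHAPS lysate of exponentially growing JR8 cells (500 ng protein per reaction). Elongation 30 min at 30 °C, then 30 PCR cycles. Products run on 10% PAGE with phosphorimager read-out, in triplicate. Drug levels kept below those inhibiting Taq.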

Sequence of Telomerase reverse transcriptase (O14746 whole entry): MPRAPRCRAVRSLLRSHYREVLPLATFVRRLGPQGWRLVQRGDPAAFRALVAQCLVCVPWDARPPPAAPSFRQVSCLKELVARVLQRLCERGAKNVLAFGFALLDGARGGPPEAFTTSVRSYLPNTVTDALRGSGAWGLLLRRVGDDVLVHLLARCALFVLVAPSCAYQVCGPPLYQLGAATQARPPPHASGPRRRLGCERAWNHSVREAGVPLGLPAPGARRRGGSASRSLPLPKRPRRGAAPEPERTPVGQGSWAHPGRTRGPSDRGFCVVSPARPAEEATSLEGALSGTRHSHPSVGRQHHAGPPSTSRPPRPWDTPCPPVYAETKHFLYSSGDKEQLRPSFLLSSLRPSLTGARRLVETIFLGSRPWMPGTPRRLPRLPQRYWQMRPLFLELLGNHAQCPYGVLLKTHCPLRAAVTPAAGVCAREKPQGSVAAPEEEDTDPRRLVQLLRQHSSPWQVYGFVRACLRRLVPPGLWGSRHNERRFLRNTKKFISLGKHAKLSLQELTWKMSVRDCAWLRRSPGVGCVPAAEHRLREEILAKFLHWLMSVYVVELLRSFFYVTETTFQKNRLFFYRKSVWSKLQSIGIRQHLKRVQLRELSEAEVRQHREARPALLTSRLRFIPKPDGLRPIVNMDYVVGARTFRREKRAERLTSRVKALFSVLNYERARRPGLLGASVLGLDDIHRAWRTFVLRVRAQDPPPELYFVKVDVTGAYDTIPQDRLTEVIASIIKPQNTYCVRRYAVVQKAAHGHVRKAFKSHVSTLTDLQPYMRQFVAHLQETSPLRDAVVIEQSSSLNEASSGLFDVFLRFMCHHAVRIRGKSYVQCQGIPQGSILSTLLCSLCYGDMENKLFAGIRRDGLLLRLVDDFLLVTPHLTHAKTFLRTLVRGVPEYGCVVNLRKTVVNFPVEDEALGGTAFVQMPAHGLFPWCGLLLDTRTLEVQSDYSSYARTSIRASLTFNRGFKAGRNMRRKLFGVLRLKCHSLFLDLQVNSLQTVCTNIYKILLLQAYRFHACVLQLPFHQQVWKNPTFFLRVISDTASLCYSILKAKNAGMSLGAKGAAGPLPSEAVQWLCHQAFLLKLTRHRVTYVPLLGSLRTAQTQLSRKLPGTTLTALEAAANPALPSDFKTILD
Sequence of DNA polymerase I, thermostable (P19821 whole entry): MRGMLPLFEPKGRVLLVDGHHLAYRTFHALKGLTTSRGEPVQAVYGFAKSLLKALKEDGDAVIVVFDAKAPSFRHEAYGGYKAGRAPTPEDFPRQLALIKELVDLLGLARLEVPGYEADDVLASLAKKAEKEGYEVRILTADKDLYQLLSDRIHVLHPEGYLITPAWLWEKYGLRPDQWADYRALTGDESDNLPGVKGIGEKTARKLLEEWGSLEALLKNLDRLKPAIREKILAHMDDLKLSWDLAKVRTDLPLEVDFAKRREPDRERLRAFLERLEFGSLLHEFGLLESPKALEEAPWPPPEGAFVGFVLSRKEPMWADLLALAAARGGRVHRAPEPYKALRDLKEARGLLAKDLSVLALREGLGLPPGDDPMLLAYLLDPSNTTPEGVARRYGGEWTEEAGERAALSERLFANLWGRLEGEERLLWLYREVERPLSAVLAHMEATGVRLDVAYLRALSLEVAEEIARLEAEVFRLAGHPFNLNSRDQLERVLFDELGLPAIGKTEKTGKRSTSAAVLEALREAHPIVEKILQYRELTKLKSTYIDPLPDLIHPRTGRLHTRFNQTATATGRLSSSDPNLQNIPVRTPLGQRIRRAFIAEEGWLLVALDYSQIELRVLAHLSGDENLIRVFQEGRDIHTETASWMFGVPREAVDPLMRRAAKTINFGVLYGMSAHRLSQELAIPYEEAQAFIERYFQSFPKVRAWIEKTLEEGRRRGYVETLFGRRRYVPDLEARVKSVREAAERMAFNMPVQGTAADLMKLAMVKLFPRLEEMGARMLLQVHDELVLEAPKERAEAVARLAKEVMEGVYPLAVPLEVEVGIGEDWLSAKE

| ΔTm (Homo sapiens [1]) | ΔTm (Homo sapiens [2]) | pEC50 [3] | pEC50 [4] | Compound |
| --- | --- | --- | --- | --- |
| 1.9 °C | 0.4 °C | < 4.40 | < 4.40 | C[C@@H](O)[C@H](N)C(=O)NCCNC(=O)c1ccc2c(c1)C(=O)c1ccc(C(=O)NCCNC(=O)[C@@H](N)[C@@H](C)O)cc1C2=O |
|  |  | 5.00 | 5.92 | NC(N)=NCCC[C@H](N)C(=O)NCCNC(=O)c1ccc2c(c1)C(=O)c1cc(C(=O)NCCNC(=O)[C@@H](N)CCCN=C(N)N)ccc1C2=O |
| 3.3 °C | 0.4 °C | < 4.40 | < 4.40 | NCC(=O)NCCNC(=O)c1ccc2c(c1)C(=O)c1cc(C(=O)NCCNC(=O)CN)ccc1C2=O |
| 5.7 °C | 0 °C | < 4.40 | < 4.40 | CC[C@H](C)[C@H](N)C(=O)NCCC(=O)Nc1ccc2c(c1)C(=O)c1ccc(NC(=O)CCNC(=O)[C@@H](N)[C@@H](C)CC)cc1C2=O |
| 7 °C | 0.3 °C | < 4.40 | < 4.40 | N[C@@H](Cc1ccccc1)C(=O)NCCC(=O)Nc1ccc2c(c1)C(=O)c1cc(NC(=O)CCNC(=O)[C@@H](N)Cc3ccccc3)ccc1C2=O |
| 3.2 °C | 0.3 °C | < 4.40 | < 4.40 | C[C@@H](O)[C@H](N)C(=O)NCCNC(=O)c1ccc2c(c1)C(=O)c1cc(C(=O)NCCNC(=O)[C@@H](N)[C@@H](C)O)ccc1C2=O |
| 2.7 °C | 0.3 °C | < 4.40 | < 4.40 | CC(C)C[C@H](N)C(=O)NCCNC(=O)c1ccc2c(c1)C(=O)c1cc(C(=O)NCCNC(=O)[C@@H](N)CC(C)C)ccc1C2=O |

More lines, now with the values behind:

| Compound | ΔTm (Homo sapiens [1]) | ΔTm (Homo sapiens [2]) | pEC50 [3] | pEC50 [4] |
| --- | --- | --- | --- | --- |
| NC(N)=NCCC[C@H](N)C(=O)NCCC(=O)Nc1ccc2c(c1)C(=O)c1cc(NC(=O)CCNC(=O)[C@@H](N)CCCN=C(N)N)ccc1C2=O |  |  | 5.40 | 5.40 |
| CC(C)[C@H](N)C(=O)NCCC(=O)Nc1ccc2c(c1)C(=O)c1ccc(NC(=O)CCNC(=O)[C@@H](N)C(C)C)cc1C2=O | 6 °C | 0 °C | < 4.40 | < 4.40 |
| NC(N)=NCCC[C@H](N)C(=O)NCC(=O)Nc1ccc2c(c1)C(=O)c1ccc(NC(=O)CNC(=O)[C@@H](N)CCCN=C(N)N)cc1C2=O |  |  | 5.00 | 6.10 |
| N[C@@H](Cc1ccccc1)C(=O)NCCNC(=O)c1ccc2c(c1)C(=O)c1cc(C(=O)NCCNC(=O)[C@@H](N)Cc3ccccc3)ccc1C2=O | 1 °C | 0.1 °C | < 4.40 | < 4.40 |
| CC(C)C[C@H](N)C(=O)NCCNC(=O)c1ccc2c(c1)C(=O)c1ccc(C(=O)NCCNC(=O)[C@@H](N)CC(C)C)cc1C2=O | 1.3 °C | 0.2 °C | < 4.40 | < 4.40 |
| N[C@@H](CO)C(=O)NCCNC(=O)c1ccc2c(c1)C(=O)c1cc(C(=O)NCCNC(=O)[C@@H](N)CO)ccc1C2=O | 2.1 °C | 0.3 °C | < 4.40 | < 4.40 |
| N[C@@H](CO)C(=O)NCCNC(=O)c1ccc2c(c1)C(=O)c1ccc(C(=O)NCCNC(=O)[C@@H](N)CO)cc1C2=O | 2.5 °C | 0.3 °C | < 4.40 | < 4.40 |
| NC(N)=NCCC[C@H](N)C(=O)NCCC(=O)Nc1ccc2c(c1)C(=O)c1ccc(NC(=O)CCNC(=O)[C@@H](N)CCCN=C(N)N)cc1C2=O |  |  | 5.00 | 6.10 |
| C[C@H](N)C(=O)NCCNC(=O)c1ccc2c(c1)C(=O)c1ccc(C(=O)NCCNC(=O)[C@H](C)N)cc1C2=O | 4.4 °C | 0.4 °C | < 4.40 | < 4.40 |
| NCC(=O)NCCNC(=O)c1ccc2c(c1)C(=O)c1ccc(C(=O)NCCNC(=O)CN)cc1C2=O | 2.9 °C | 0.3 °C | < 4.40 | < 4.40 |
| C[C@H](N)C(=O)NCCNC(=O)c1ccc2c(c1)C(=O)c1cc(C(=O)NCCNC(=O)[C@H](C)N)ccc1C2=O | 3.9 °C | 0.5 °C | < 4.40 | < 4.40 |
| N=C(N)NCCC[C@H](N)C(=O)NCCC(=O)Nc1ccc2c(c1)C(=O)c1cc(NC(=O)CCNC(=O)[C@@H](N)CCCNC(=N)N)ccc1C2=O | 13.3 °C | 0.6 °C |  |  |
